Laboratory results as given in the EternaBench riboswitch data.

Tested on: MS2 coat protein
Experiment: apparent Kd, MS2 coat protein; higher = weaker binding; RNA-MaP array; tryptophan 2.4 mM where present
In short: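 The apparent Kd comes from binding curves fitted cluster by cluster, filtered, and summarised as a median. Those curves followed SNAP-549-labelled MS2 coat protein from 0.7 or 1.5 nM, doubling to 3 µM, on Illumina sequencing-chip clusters where stalled E. coli RNA polymerase had transcribed the designs, without and then with constant ligand. The buffer was 100 mM Tris-HCl pH 7.5, 80 mM KCl, 4 mM MgCl2, BSA, DTT, yeast tRNA and Tween-20, and green signal was normalised to red-channel RNA signal and control-cluster median Fmax.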

[1] = designed as: ON switch for tryptophan, no ligand
[2] = ligand present: tryptophan, designed as: ON switch for tryptophan
[3] = designed as: OFF switch for tryptophan, no ligand
[4] = ligand present: tryptophan, designed as: OFF switch for tryptophan

Sequence	apparent Kd [1] [nM]	apparent Kd [2] [nM]	apparent Kd [3] [nM]	apparent Kd [4] [nM]
CACAGUGCGAAUUUGAAUUCGCACGAUCCUCGAGGACCGGUACGGCCGCCACUCGCGCGGGUCGUACAUGAGGAUCACCCAUGUC	166	842	–	–
GCUCACAUGAGGAUCACCCAUGUACGUCCGCGAGGACCGGUACGGCCGCCACUCGUGUUAGCUUCAAACUUGUUAGUGUUAAACA	40.4	16.1	–	–
AACAUGAGGAUCACCCAUGUCCCAUGUGAACGAGGACCGGUACGGCCGCCACUCGAAUAAGGCGGCACAUGAGGAUCACCCACAU	168	373	–	–
ACAUUGCGCACGGCCGCCACUGGCUAUAGAUUUAUAGCAUUAAUGAACAUGAGGAUCACCCAUGUCAGGACCGGGUGCGAACCAU	17.3	19.7	–	–
AUUGUGAAGUCGGCCGCCACUGGUUAGUUUAACCUCAUGUAACAUGAGGAUCACCCAUGUAAUGACAGGACCGGGACAAUAGUAA	–	–	187	151
AACAUGAGGAUCACCCAUGUCCCAUGUGAACGAGGACCGGUACGGCCGCCACUCGACCGAGGCGGCACAUGAGGAUCACCCGCAU	375	926	–	–
UAUAAUAACUCGGCCGCCACUGGCACAUGAGGAUCACCCAUGUCUAUAUAUAAUAUAUAGUUGCACAGGACCGGGAGAUAUAUAU	–	–	8.95	8.21
AUUCAUGGAAACAUGACAUAGGGAUCACUCCGAGGACCGGUACGGCCGCCACUCGCGAGGAGGCACAUGAGGAUCACCCAUGUUA	49	39.7	–	–
ACGCUGCAUAGGAAAACUAUGUAGCGAAAUCGAGGACCGGUACGGCCGCCACUCGUCCUCAACAUGAGGAUCACCCAUGUAAUAA	–	–	19.9	34.7
CACGAAAGAUCGGCCGCCACUAAUCUAUGUGUUCUUUCACAUGAGGAUCACCCAUGUUCUUGCGUUAGGACCGGGAUUGAGCGUG	–	–	34.1	36.4
UAUAUAUAUCACUAACUGUUCUUGAGGUCUCGAGGACCGGUACGGCCGCCACUCGGGCCGCCUCACAUGAGGAUCACCCAUGUCC	–	–	56.4	68.2
AACAUGAGGAUCACCCAUGUGUCCUCGAAACGAGGACCGGUACGGCCGCCACUCGAAUAAGCUGUUGACGAAAAGUCAGCAGCAA	–	–	257	670
AUAACAUGAGGAUCACCCAUGUAUUGGUAACGAGGACCGGUACGGCCGCCACUCGUAUUUUGGUGGUAUUAUAUAUAUAUGAUUA	20.8	19.7	–	–
AACAUCACAACGGCCGCCACUGCACAUGACAACAUGAGGAUCACCCAUGUGGAUCACCCAUGUCCCAGGACCGGGUUAUGAGGAU	29.1	25.9	–	–
GCGGAAUAAUCGGCCGCCACUAUGAGACAGGAAACUGUCACAUGAGGAUCACCCAUGUAUCCUCAUAGGACCGGGAUUAAAACGC	76.3	19.4	–	–
UCGUUUUAGUCGGCCGCCACUGUAUGCAUGUUUAACAUGAGGAUCACCCAUGUCCCGUACUAUUUCAGGACCGGGACGUAAUCGA	322	156	–	–
ACACAAUACAUGAGGAUCACCCAUGUAUAACGAGGACCGGUACGGCCGCCACUCGAAUACUGUAAUCCUCGGAAUAUUAUGUGAA	–	–	39	19.1
AAUACCGGAUCGGCCGCCACUGGUUGGCCCUGUGUACAUGAGGAUCACCCAUGUCCAUCCCAAACCAGGACCGGGAUCUUUGUGC	12	10.2	–	–
AAUUCAAGGUUCUUGAUGUAUUAUAUAUUUCGAGGACCGGUACGGCCGCCACUCGUUAAUUACAUGAGGAUCACCCAUGUUAGCU	–	–	17	20.9
GGUACAUGAGGAUCACCCAUGUAUUGGUACCGAGGACCGGUACGGCCGCCACUCGCAUGACAUGAGGAUCACCCAUGUGAAACCU	52.5	66.5	–	–
